We go through 6 molecules from ChEMBL document CHEMBL5647691, “CDKN2A/p16 Loss Implicates CDK4 as a Therapeutic Target in Imatinib-Resistant Dermatofibrosarcoma Protuberans” (Mol Cancer Ther, 2015).

Calls of active or inactive are those of the source. The calls are words filed in the database; no cut-off is given here.

Series [1] can be described thus: Antiproliferative activity against human Imatinib-resistant DFSP105 cells assessed as cell growth inhibition incubated for 48 hrs by BrdU cell proliferation assay. It is filed as functional. A digest of the protocol: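 DFSP105 cells (IMDM, 15% FBS, passages 10-30) seeded at 2500/well; drug added in fresh medium 24 h after plating, 48 h exposure, BrdU added for final 24 h. Proliferation read by BrdU chemiluminescent ELISA; GI50 = 50% growth inhibition concentration.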

Series [2] concerns the target Platelet-derived growth factor receptor beta (Homo sapiens) (UniProt P09619). To be noted: Imatinib-resistant DFSP105 cell, dose 500.0 nM.
Series [3] concerns the target T1, Retinoblastoma-associated protein (Homo sapiens) (UniProt P06400).
T1 sequence (whole entry): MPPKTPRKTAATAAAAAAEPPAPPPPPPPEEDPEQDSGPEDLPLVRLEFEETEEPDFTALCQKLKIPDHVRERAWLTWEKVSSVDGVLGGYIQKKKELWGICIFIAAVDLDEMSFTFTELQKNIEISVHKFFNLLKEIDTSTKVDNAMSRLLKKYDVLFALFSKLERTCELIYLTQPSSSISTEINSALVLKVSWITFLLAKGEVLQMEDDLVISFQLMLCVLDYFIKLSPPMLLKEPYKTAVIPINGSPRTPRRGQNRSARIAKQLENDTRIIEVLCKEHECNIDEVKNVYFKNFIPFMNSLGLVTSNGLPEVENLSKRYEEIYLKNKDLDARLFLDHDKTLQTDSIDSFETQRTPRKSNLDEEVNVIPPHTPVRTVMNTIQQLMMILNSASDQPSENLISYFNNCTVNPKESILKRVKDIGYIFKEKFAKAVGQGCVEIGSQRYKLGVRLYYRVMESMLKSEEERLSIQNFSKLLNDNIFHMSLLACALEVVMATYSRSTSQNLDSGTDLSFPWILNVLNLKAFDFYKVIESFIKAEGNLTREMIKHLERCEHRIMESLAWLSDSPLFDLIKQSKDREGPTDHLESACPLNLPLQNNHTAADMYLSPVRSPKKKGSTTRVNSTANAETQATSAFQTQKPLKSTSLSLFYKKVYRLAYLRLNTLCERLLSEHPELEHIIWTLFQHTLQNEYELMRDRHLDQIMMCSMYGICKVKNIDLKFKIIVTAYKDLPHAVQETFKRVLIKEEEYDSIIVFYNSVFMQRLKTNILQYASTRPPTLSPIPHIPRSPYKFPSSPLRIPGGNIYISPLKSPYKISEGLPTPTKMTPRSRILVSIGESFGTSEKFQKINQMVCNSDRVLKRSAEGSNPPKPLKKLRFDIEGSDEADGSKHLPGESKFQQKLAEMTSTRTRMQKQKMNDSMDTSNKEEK
Nature of the series: Inhibition of RB1 phosphorylation at S795 residue in human Imatinib-resistant DFSP105 cells at […] incubated for 24 hrs by Western blot analysis. It is filed as cell-based. The following applies: Imatinib-resistant DFSP105 cell. Put shortly:
(§1)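 DFSP105 cells treated 24 h with CDK4/6 inhibitor over a dose series; whole-cell lysates cleared 14,000 rpm 30 min 4°C, protein by Bradford, then immunoblotting for phospho-RB1 and cyclin A.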

Series [4] concerns the target T1, Retinoblastoma-associated protein (Homo sapiens). Nature of the series: Inhibition of RB1 phosphorylation at S807 residue in human Imatinib-resistant DFSP105 cells at […] incubated for 24 hrs by Western blot analysis. It counts as cell-based. The following applies: Imatinib-resistant DFSP105 cell. A digest of the protocol:
as §1

Series [5] has the same target. The series can be described thus: Inhibition of RB1 phosphorylation at S811 residue in human Imatinib-resistant DFSP105 cells at […] incubated for 24 hrs by Western blot analysis. The following applies: Imatinib-resistant DFSP105 cell. It is filed as cell-based. A digest of the protocol:
as §1
For orientation: Immunoblotting shows a protein as a band on a membrane.

Series [6] has as its system Imatinib-resistant DFSP105 cell. Nature of the series: Antiproliferative activity against human Imatinib-resistant DFSP105 cells assessed as decrease in Cyclin A expression at […] incubated for 24 hrs by Western blot analysis. It counts as functional, cell-based. To be noted: […]. A digest of the protocol:
as §1

Series [7] has the same test system. Nature of the series: Antitumor activity against human Imatinib-resistant DFSP105 cells xenografted in athymic nude mouse assessed as tumor growth inhibition by measuring tumor size at 150 mg/kg,po daily for 5 weeks. It counts as functional, organism-based. A digest of the protocol: (§2)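 S.c. DFSP105 xenografts (2 million cells in Matrigel) in athymic nude mice, treated after ~5 weeks establishment with daily gavage: imatinib 75 mg/kg in water or PD-0332991 150 mg/kg in HCl/Cremophor EL/PEG 300/acetate pH 4.6 vehicle, versus untreated, for 5 weeks. Tumor volume and body weight monitored weekly; mean ± SE.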

For series [8] the test system is unchanged. Nature of the series: Antitumor activity against human Imatinib-resistant DFSP105 cells xenografted in athymic nude mouse assessed as decrease in RB1 phosphorylation at S795 residue in tumor at 150 mg/kg,po daily for 5 weeks by Western blot analysis. It counts as functional, organism-based. A digest of the protocol: (§3)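 Nude mice bearing s.c. DFSP105 xenografts (2 million cells in Matrigel, ~5 weeks to establish) dosed daily by gavage at 150 mg/kg in HCl/Cremophor EL/PEG 300/acetate pH 4.6 vehicle for 5 weeks; tumor lysates (homogenized in ice-cold buffer with protease inhibitors) immunoblotted for phospho-RB1.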
In general terms: Xenograft models place foreign cells or tissue in a host animal.

The test system is the same in series [9]. Nature of the series: Antitumor activity against human Imatinib-resistant DFSP105 cells xenografted in athymic nude mouse assessed as decrease in RB1 phosphorylation at S807 residue in tumor at 150 mg/kg,po daily for 5 weeks by Western blot analysis. It is filed as functional, organism-based. Put shortly: as §3
For series [10] the test system is unchanged. The series can be described thus: Antitumor activity against human Imatinib-resistant DFSP105 cells xenografted in athymic nude mouse assessed as tumor cell density at 150 mg/kg,po daily for 5 weeks by immunohistochemistry analysis. It is filed as functional, organism-based. A digest of the protocol:
(§4)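 Athymic nude mice given 2 million DFSP105 cells s.c. in Matrigel; after ~5 weeks tumor establishment, daily gavage (imatinib 75 mg/kg in water; PD-0332991 150 mg/kg in HCl/Cremophor EL/PEG 300/acetate pH 4.6 vehicle) for 5 weeks. BrdU i.p. 2 h before CO2 euthanasia; resected tumors examined histologically for cell density and BrdU-positive nuclei.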

Series [11] is described as follows: Toxicity in athymic nude mouse xenografted with human Imatinib-resistant DFSP105 cells assessed as body weight loss at 150 mg/kg,po daily for 5 weeks. It counts as organism-based. To be noted: in vivo, 840 h. A digest of the protocol:
as §2

In series [12] the test system is Imatinib-resistant DFSP105 cell. Nature of the series: Antitumor activity against human Imatinib-resistant DFSP105 cells xenografted in athymic nude mouse assessed as tumor growth inhibition by measuring tumor size at 75 mg/kg,po daily for 5 weeks. It is filed as functional, organism-based. Put shortly: as §2
Series [13] shares this test system. Nature of the series: Antitumor activity against human Imatinib-resistant DFSP105 cells xenografted in athymic nude mouse assessed as tumor cell density at 75 mg/kg,po daily for 5 weeks by immunohistochemistry analysis. It is filed as functional, organism-based. A digest of the protocol:
as §4

The nature of series [14]: Toxicity in athymic nude mouse xenografted with human Imatinib-resistant DFSP105 cells assessed as body weight loss at 75 mg/kg,po daily for 5 weeks. It counts as organism-based. To be noted: in vivo, 840 h. Put shortly: as §2

Platelet-derived growth factor receptor beta (Homo sapiens), sequence (P09619 whole entry): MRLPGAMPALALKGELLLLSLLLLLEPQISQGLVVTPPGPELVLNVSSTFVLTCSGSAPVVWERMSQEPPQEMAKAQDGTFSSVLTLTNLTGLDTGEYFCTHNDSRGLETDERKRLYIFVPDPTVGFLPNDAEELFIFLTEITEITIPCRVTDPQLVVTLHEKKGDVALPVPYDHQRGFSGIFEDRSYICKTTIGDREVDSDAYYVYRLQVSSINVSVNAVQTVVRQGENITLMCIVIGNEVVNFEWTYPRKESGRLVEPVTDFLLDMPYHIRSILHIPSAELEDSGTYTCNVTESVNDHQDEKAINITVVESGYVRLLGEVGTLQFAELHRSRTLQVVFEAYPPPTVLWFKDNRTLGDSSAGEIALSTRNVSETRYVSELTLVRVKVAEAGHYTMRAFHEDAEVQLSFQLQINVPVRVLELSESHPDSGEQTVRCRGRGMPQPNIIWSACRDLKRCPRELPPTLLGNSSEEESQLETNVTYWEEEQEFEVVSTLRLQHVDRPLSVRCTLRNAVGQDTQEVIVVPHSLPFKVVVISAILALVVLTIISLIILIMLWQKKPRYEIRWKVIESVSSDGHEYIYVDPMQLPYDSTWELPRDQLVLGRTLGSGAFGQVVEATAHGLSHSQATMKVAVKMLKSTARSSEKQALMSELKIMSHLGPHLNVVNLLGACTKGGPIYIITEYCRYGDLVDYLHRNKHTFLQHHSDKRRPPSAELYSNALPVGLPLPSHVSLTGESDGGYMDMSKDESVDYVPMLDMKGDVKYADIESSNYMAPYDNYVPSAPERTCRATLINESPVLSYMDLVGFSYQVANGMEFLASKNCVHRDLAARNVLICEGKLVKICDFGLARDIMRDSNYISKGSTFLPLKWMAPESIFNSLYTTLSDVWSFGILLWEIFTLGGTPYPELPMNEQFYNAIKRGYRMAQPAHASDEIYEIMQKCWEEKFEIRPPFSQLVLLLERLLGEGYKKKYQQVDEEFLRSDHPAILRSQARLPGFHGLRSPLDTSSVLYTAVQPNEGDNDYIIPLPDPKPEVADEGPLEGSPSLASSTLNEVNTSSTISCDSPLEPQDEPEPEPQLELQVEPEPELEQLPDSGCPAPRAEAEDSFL

With `CCN(CC)CCNC(=O)c1c(C)[nH]c(/C=C2\C(=O)Nc3ccc(F)cc32)c1C` [SUNITINIB], the GI50 (in general, the concentration giving 50% growth inhibition) in series [1] was above 5000 nM. Moreover, the inhibition result in [2] is “Active”.
Take `CO[C@H]1C[C@@H]2CC[C@@H](C)[C@@](O)(O2)C(=O)C(=O)N2CCCC[C@H]2C(=O)O[C@H]([C@H](C)C[C@@H]2CC[C@@H](OCCO)[C@H](OC)C2)CC(=O)[C@H](C)/C=C(\C)[C@@H](O)[C@@H](OC)C(=O)[C@H](C)C[C@H](C)/C=C/C=C/C=C/1C` [EVEROLIMUS]: in series [1], the GI50 turned out to be 5 nM.
For the molecule `CS(=O)(=O)N1CCN(Cc2cc3nc(-c4cccc5[nH]ncc45)nc(N4CCOCC4)c3s2)CC1` [PICTILISIB], in series [1], the GI50 stood at 1900 nM.
On to `CN(C)C(=O)c1cc2cnc(Nc3ccc(N4CCNCC4)cn3)nc2n1C1CCCC1` [RIBOCICLIB], for which, in [1], the GI50 is 276 nM. For the same molecule, the inhibition result in series [3], in series [4] and in series [5] was “Active” in each case. For the same molecule, the outcome in series [6] was Active.
Turning to `CC(=O)c1c(C)c2cnc(Nc3ccc(N4CCNCC4)cn3)nc2n(C2CCCC2)c1=O` [PALBOCICLIB], the GI50 in series [1] stood at 160 nM. The inhibition entry in series [3], in [4] and in series [5] was “Active” in each case. For the same molecule, the outcome in series [6], in series [7], in series [8] and in [9] was Active. In addition, in [10], the outcome was inactive. In addition, in series [11], the Activity entry is “Non-Toxic”.
Consider `Cc1ccc(NC(=O)c2ccc(CN3CCN(C)CC3)cc2)cc1Nc1nccc(-c2cccnc2)n1` [IMATINIB], for which, in [1], the 50% growth inhibitory concentration (GI50) is above 5000 nM. Moreover, the outcome in series [12] and in series [13] was inactive. Moreover, the Activity entry in [14] is “Non-Toxic”. The inhibition entry in [2] was “Active”.
